Each structure is given as a SMILES string. Active and inactive are the calls of the source.

Consider 19 compounds from ChEMBL document CHEMBL1132565 (J Med Chem, 1999).

One data set deals with Mu-type opioid receptor (Mus musculus, UniProt P42866). Kind of data set: Displacement of [3H]-DAGO from Opioid receptor mu 1 of adult male mouse brain. It counts as tissue-based. In a few lines: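 Crude membranes from adult male Albino Swiss mouse brain, pre-incubated 30 min at 25 °C to remove endogenous opioids. Competition against [3H]DAGO 0.5 nM on 1 mg membrane protein in 50 mM Tris-HCl pH 7.4, 35 °C for 90 min. Nonspecific binding defined with 10 µM naloxone, 12 inhibitor concentrations. GF/B filtration and scintillation counting. Ki from competition curves, run in triplicate.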
Background: Loss of bound radioactivity is the signal in a displacement assay; it reports binding, not function.

For another data set, the species on record is Cavia porcellus. Kind of data set: In vitro concentration required to inhibit electrically evoked twitch in isolated guinea pig ileum. It counts as functional. A digest of the protocol: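 Myenteric plexus-longitudinal muscle strips from male guinea pig small intestine, field-stimulated with supramaximal bipolar rectangular pulses. Inhibition of the electrically evoked twitch measured. IC50 taken from concentration-response curves, at least six tissues.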

The nature of data set [1]: Half-life time of enzymatic breakdown in mouse brain. It counts as ADME. In a few lines: (§1)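 Methanol added to stop each sample, followed by centrifugation. Residual activity in the supernatant was bioassayed on GPI or MVD and expressed as % of time-0 recovery. Three experiments.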
Data set [2] in a line: Half-life time of enzymatic breakdown in mouse liver. It counts as ADME. In a few lines:
as §1

Data set [3] concerns Mus musculus. Kind of data set: Antinociceptive activity after subcutaneous administration in mice. It counts as functional. In a few lines: (§2)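 Male CD-1 mice (25-30 g), peptide dissolved in sterile Ringer's solution and injected subcutaneously at 0.05 mL/10 g, 5-8 animals per dose. Hot plate at 55 °C, latency to back-paw licking or escape jump recorded. Cut-off 15 s. Mice not responding within 5 s before drug were excluded. Testing every 15 min for the first hour, then every 30 min. %MPE calculated. AD50 with 95% CL by Litchfield-Wilcox.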

The species named for data set [4] is Mus musculus. Kind of data set: In vitro concentration required to inhibit electrically evoked twitch in isolated mouse vas deferens. It counts as functional. A digest of the protocol:
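Mouse vas deferens field-stimulated with supramaximal bipolar rectangular pulses. Inhibition of the electrically evoked twitch measured. IC50 taken from concentration-response curves, at least six tissues.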

The target in data set [5] is Delta-type opioid receptor (Mus musculus, UniProt P32300). In words: Displacement of [3H]NLT from Opioid receptor delta 1 of adult male mouse brain.
Data set [6] concerns Mus musculus. Kind of data set: Antinociceptive activity after subcutaneous administration in mice. p<0.05 vs dermorphin. It counts as functional. A digest of the protocol: as §2
In data set [7] the test system is Mus musculus. Kind of data set: Antinociceptive activity after subcutaneous administration in mice was determined in analgesia hotplate test. It counts as functional. In a few lines:
as §2

The subject of data set [8] is Mus musculus. Kind of data set: Antinociceptive activity after subcutaneous administration in mice; the highest dose tested, 100 uM/Kg, was unable to produce a significant analgesia. It counts as functional, organism-based. A digest of the protocol:
as §2

Delta-type opioid receptor, sequence (P32300 whole entry): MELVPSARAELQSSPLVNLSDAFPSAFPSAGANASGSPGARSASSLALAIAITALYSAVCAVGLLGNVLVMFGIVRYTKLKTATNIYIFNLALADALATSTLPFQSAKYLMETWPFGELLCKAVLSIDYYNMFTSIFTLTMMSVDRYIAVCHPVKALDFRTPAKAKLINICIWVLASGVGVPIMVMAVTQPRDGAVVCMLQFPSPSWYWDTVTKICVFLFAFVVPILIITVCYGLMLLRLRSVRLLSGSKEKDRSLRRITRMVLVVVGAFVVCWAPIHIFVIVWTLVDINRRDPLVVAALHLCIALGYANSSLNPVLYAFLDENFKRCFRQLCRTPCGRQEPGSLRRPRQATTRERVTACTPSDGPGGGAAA
Mu-type opioid receptor, sequence (P42866 whole entry): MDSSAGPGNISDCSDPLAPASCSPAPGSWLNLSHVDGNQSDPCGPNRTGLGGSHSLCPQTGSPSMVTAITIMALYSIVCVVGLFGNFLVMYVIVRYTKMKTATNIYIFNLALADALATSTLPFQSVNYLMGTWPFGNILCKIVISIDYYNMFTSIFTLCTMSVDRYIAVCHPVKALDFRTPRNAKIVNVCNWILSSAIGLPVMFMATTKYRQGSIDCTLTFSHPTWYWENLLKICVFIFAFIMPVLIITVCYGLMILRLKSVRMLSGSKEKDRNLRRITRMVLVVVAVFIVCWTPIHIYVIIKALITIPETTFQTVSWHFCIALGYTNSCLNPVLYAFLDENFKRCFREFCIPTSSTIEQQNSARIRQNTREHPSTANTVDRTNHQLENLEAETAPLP

Turning to `C[C@@H](NC(=O)[C@@H](N)Cc1ccc(O)cc1)C(=O)N[C@@H](Cc1ccccc1)C(=O)NCC(=O)N[C@@H](Cc1ccc(O)cc1)C(=O)N1CCC[C@H]1C(=O)N[C@@H](CO)C(N)=O` [DERMORPHIN], at Mu-type opioid receptor, the Ki came to 1.1 nM. Moreover, the IC50 amounted to 1.5 nM in the data set listed under Cavia porcellus and 19 nM in the data set filed under Mus musculus [4]. Further, the half-life was 0.333 h in data set [1] and 0.167 h in [2]. Besides, in the data set on Mus musculus [3], the AD50 amounted to 2.4 µM/kg.
In the data set on Mus musculus [3], `CC(=O)O[C@H]1[C@H](O)[C@@H](O)[C@@H](O)O[C@@H]1COC(=O)[C@@H](CO)NC(=O)[C@@H](NC(=O)[C@@H](NC(=O)[C@H](CC(=O)O)NC(=O)[C@H](Cc1ccccc1)NC(=O)[C@@H](C)NC(=O)[C@@H](N)Cc1ccc(O)cc1)C(C)C)C(C)C` had an AD50 of 70 µM/kg.
Turning to `C[C@@H](NC(=O)[C@@H](N)Cc1ccc(O)cc1)C(=O)N[C@@H](Cc1ccccc1)C(=O)NCC(=O)N[C@@H](Cc1ccc(O)cc1)C(=O)N1C[C@H](O)C[C@H]1C(=O)N[C@@H](CCCCN)C(N)=O`, the Ki on Mu-type opioid receptor was 0.5 nM; in data set [5] it was 1410 nM. Also, the IC50 was 2.1 nM in the data set listed under Cavia porcellus and 35 nM in the data set filed under Mus musculus [4]. The half-life in [1] came to 0.5 h; in data set [2] it was 0.333 h. Further, in the data set with Mus musculus [6], the AD50 was 0.9 µM/kg.
For `C[C@H](NC(=O)[C@@H]1CCCN1C(=O)[C@H](Cc1ccc(O)cc1)NC(=O)CNC(=O)[C@H](Cc1ccccc1)NC(=O)[C@@H](C)NC(=O)[C@@H](N)Cc1ccc(O)cc1)C(N)=O`, the values for the Ki (at Mu-type opioid receptor; in data set [5]) were 1.2 nM and 1110 nM, respectively. For the same compound, the IC50 was 1.6 nM in the data set listed under Cavia porcellus and 24 nM in the data set filed under Mus musculus [4].
`CC(=O)O[C@@H]1[C@H](O)[C@@H](O)[C@@H](O)O[C@@H]1COC(=O)[C@H](C)NC(=O)[C@@H]1CCCN1C(=O)[C@H](Cc1ccc(O)cc1)NC(=O)CNC(=O)[C@H](Cc1ccccc1)NC(=O)[C@@H](C)NC(=O)[C@@H](N)Cc1ccc(O)cc1`: the results for the Ki (on Mu-type opioid receptor; in data set [5]) were 11.2 nM and more than 5000 nM, respectively. In addition, the IC50 in the data set filed under Cavia porcellus stood at 6 nM; in the data set filed under Mus musculus [4], 65 nM. Moreover, in the data set on Mus musculus [3], the AD50 was 6.6 µM/kg.
On to `CC(=O)O[C@H]1[C@H](O)[C@@H](O)[C@@H](O)O[C@@H]1COC(=O)[C@H](CO)NC(=O)[C@@H](NC(=O)[C@@H](NC(=O)[C@H](CC(=O)O)NC(=O)[C@H](Cc1ccccc1)NC(=O)[C@@H](C)NC(=O)[C@@H](N)Cc1ccc(O)cc1)C(C)C)C(C)C`, for which the inhibition constant Ki was 1920 nM on Mu-type opioid receptor and 28 nM in data set [5]. Further, the results for the half-inhibitory concentration (IC50) in the data set filed under Cavia porcellus and in the data set listed under Mus musculus [4] were 1900 nM and 2.7 nM, respectively. Further, the half-life in data set [1] is more than 4 h; in [2], 4 h.
Turning to `C[C@@H](NC(=O)[C@@H](N)Cc1ccc(O)cc1)C(=O)N[C@@H](Cc1ccccc1)C(=O)NCC(=O)N[C@@H](Cc1ccc(O)cc1)C(=O)N1CCC[C@H]1C(=O)N[C@@H](CO)C(=O)OC[C@H]1O[C@H](O)[C@H](O)[C@@H](O)[C@@H]1O`, the IC50 is 3.5 nM in the data set filed under Cavia porcellus and 40 nM in the data set filed under Mus musculus [4]. The AD50 with Mus musculus [7] is 1.4 µM/kg. Further, the half-life in data set [1] came out at 0.633 h; in data set [2] it was 0.5 h.
With `CC(C)[C@H](NC(=O)[C@H](CC(=O)O)NC(=O)[C@H](Cc1ccccc1)NC(=O)[C@@H](C)NC(=O)[C@@H](N)Cc1ccc(O)cc1)C(=O)N[C@H](C(=O)NCC(N)=O)C(C)C` [DELTORPHIN C], the inhibition constant (Ki) on Mu-type opioid receptor came to 1980 nM. The half-inhibitory concentration (IC50) in the data set listed under Cavia porcellus was 1240 nM; in the data set filed under Mus musculus [4], 0.2 nM. Moreover, the half-life in [1] amounted to 4 h; in data set [2] it was 1.83 h. Besides, the AD50 in the data set with Mus musculus [3] was 87 µM/kg.
For the compound `CC(=O)O[C@H]1[C@@H](OC(=O)[C@@H](C)NC(=O)[C@@H](NC(=O)[C@@H](NC(=O)[C@H](CC(=O)O)NC(=O)[C@H](Cc2ccccc2)NC(=O)[C@@H](C)NC(=O)[C@@H](N)Cc2ccc(O)cc2)C(C)C)C(C)C)O[C@H](O)[C@H](O)[C@H]1O`, in the data set on Mus musculus [7], the AD50 was 61 µM/kg.
With `CC(C)[C@H](NC(=O)[C@H](CC(=O)O)NC(=O)[C@H](Cc1ccccc1)NC(=O)[C@@H](C)NC(=O)[C@@H](N)Cc1ccc(O)cc1)C(=O)N[C@H](C(=O)N[C@@H](CO)C(=O)OC[C@H]1O[C@H](O)[C@H](O)[C@@H](O)[C@@H]1O)C(C)C`, the inhibitory constant (Ki) at Mu-type opioid receptor worked out at 879 nM; in [5] it was 23 nM. Besides, the half-maximal inhibitory concentration (IC50) in the data set listed under Cavia porcellus is 1600 nM; in the data set listed under Mus musculus [4] it was 3.1 nM. Also, the half-life in data set [1] was more than 4 h; in data set [2], 3 h.
Turning to `CC(C)[C@H](NC(=O)[C@H](CC(=O)O)NC(=O)[C@H](Cc1ccccc1)NC(=O)[C@@H](C)NC(=O)[C@@H](N)Cc1ccc(O)cc1)C(=O)N[C@H](C(=O)N[C@H](C)C(=O)O[C@H]1O[C@H](O)[C@H](O)[C@@H](O)[C@H]1O)C(C)C`, the AD50 with Mus musculus [7] is 19 µM/kg.
On to `CC(C)[C@H](NC(=O)[C@H](CC(=O)O)NC(=O)[C@H](Cc1ccccc1)NC(=O)[C@@H](C)NC(=O)[C@@H](N)Cc1ccc(O)cc1)C(=O)N[C@H](C(=O)N[C@H](C)C(N)=O)C(C)C`, for which the AD50 entry in the data set with Mus musculus [8] was “inactive”.
For the compound `CC(C)[C@H](NC(=O)[C@H](CC(=O)O)NC(=O)[C@H](Cc1ccccc1)NC(=O)[C@@H](C)NC(=O)[C@@H](N)Cc1ccc(O)cc1)C(=O)N[C@H](C(=O)N[C@@H](C)C(=O)O[C@H]1O[C@H](O)[C@H](O)[C@@H](O)[C@H]1O)C(C)C`, the values for the Ki (at Mu-type opioid receptor; in data set [5]) were 1590 nM and 176 nM, respectively. The concentration for half-maximal inhibition (IC50) in the data set filed under Cavia porcellus is more than 2000 nM; in the data set filed under Mus musculus [4], 36 nM.
`CC(=O)O[C@H]1[C@H](O)[C@@H](O)[C@@H](O)O[C@@H]1COC(=O)[C@H](CO)NC(=O)[C@@H]1CCCN1C(=O)[C@H](Cc1ccc(O)cc1)NC(=O)CNC(=O)[C@H](Cc1ccccc1)NC(=O)[C@@H](C)NC(=O)[C@@H](N)Cc1ccc(O)cc1`: the IC50 in the data set listed under Cavia porcellus came to 8.2 nM; in the data set filed under Mus musculus [4], 18 nM. Further, the half-life in [1] came out at 1.5 h; in [2], 1 h. Also, the AD50 in the data set with Mus musculus [3] was found to be 4.6 µM/kg.
Turning to `CC(=O)O[C@H]1[C@@H](OC(=O)[C@H](C)NC(=O)[C@@H](NC(=O)[C@@H](NC(=O)[C@H](CC(=O)O)NC(=O)[C@H](Cc2ccccc2)NC(=O)[C@@H](C)NC(=O)[C@@H](N)Cc2ccc(O)cc2)C(C)C)C(C)C)O[C@H](O)[C@H](O)[C@H]1O`, the results for the Ki (on Mu-type opioid receptor; in [5]) were 2830 nM and 160 nM, respectively. Also, the IC50 was more than 2000 nM in the data set listed under Cavia porcellus and 43 nM in the data set listed under Mus musculus [4].
In the data set on Mus musculus [7], `CC(C)[C@H](NC(=O)[C@H](CC(=O)O)NC(=O)[C@H](Cc1ccccc1)NC(=O)[C@@H](C)NC(=O)[C@@H](N)Cc1ccc(O)cc1)C(=O)N[C@H](C(=O)N[C@H](CO)C(=O)OC[C@H]1O[C@H](O)[C@H](O)[C@@H](O)[C@@H]1O)C(C)C` gave an AD50 of 44 µM/kg.
Turning to `CC(C)[C@H](NC(=O)[C@H](CC(=O)O)NC(=O)[C@H](Cc1ccccc1)NC(=O)[C@@H](C)NC(=O)[C@@H](N)Cc1ccc(O)cc1)C(=O)N[C@H](C(=O)N[C@@H](C)C(N)=O)C(C)C`, the Ki was 1900 nM on Mu-type opioid receptor and 40 nM in [5]. The IC50 was more than 2000 nM in the data set listed under Cavia porcellus and 6.9 nM in the data set filed under Mus musculus [4].
Regarding `C[C@H](NC(=O)[C@@H]1CCCN1C(=O)[C@H](Cc1ccc(O)cc1)NC(=O)CNC(=O)[C@H](Cc1ccccc1)NC(=O)[C@@H](C)NC(=O)[C@@H](N)Cc1ccc(O)cc1)C(=O)OC[C@H]1O[C@H](O)[C@H](O)[C@@H](O)[C@H]1O`, the Ki came out at 2.5 nM at Mu-type opioid receptor and 2850 nM in data set [5]. The IC50 worked out at 4 nM in the data set filed under Cavia porcellus and 55 nM in the data set filed under Mus musculus [4]. For the same compound, the AD50 in the data set with Mus musculus [7] came to 1.1 µM/kg.
For the compound `CC(C)[C@H](NC(=O)[C@H](CC(=O)O)NC(=O)[C@H](Cc1ccccc1)NC(=O)[C@@H](C)NC(=O)[C@@H](N)Cc1ccc(O)cc1)C(=O)N[C@H](C(=O)N[C@@H](CO)C(N)=O)C(C)C`, the inhibition constant Ki was 1100 nM on Mu-type opioid receptor and 30 nM in data set [5]. Further, the IC50 in the data set listed under Cavia porcellus came out at 1400 nM; in the data set listed under Mus musculus [4], 4.3 nM.

What is called Ki is a measure of affinity in units of concentration, obtained from inhibition or displacement. Usually IC50 stands for the midpoint of a concentration-inhibition curve. The term half-life denotes how long it takes for the measured level to halve. A lower half-life goes with rapid decline.
